From publication PMC4203516 (Autophagy, 2014)
Several values for one entry are separate records, joined by “and”; a condition that tells them apart may be missing. Identical values can stand only once. Entries after “also recorded” stand apart in the source; their conditions may differ.

How the values were obtained:
Assay type in all cases: in vivo, human
[1] = Phase I dose escalation: adverse events and dose-limiting toxicities
Outline: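 Open-label, single-institution 3 + 3 escalation. IV temsirolimus 25 mg weekly was infused over 30 min after IV diphenhydramine 25–50 mg premedication. A 1-wk temsirolimus-alone run-in preceded daily oral HCQ (200, 400, 800, 1200 mg), split ≥6 h apart above 200 mg. Cycles lasted 4 wk. The DLT window was the first 6 wk, later 5 wk. Toxicity-evaluable patients took ≥1 HCQ dose. Blood counts were weekly, then every 2 wk.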

advanced solid tumors = assay: RECIST 1.0 response, phase I dose escalation
Outline: (§1)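 Patients received IV temsirolimus 25 mg weekly, with a 1-wk single-agent run-in, then daily oral HCQ, treated until progression. Patients were evaluable for response after completing ≥2 wk of concurrent HCQ and temsirolimus. Progression was defined as >20% increase in measurable disease or appearance of a new lesion. Non-evaluable patients were replaced.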

advanced melanoma = assay: RECIST 1.0 response and progression-free survival, melanoma patients
Outline: as §1

[2] = HCQ whole blood population pharmacokinetics
[3] = Total, all HCQ doses + TEM 25 mg weekly, N=39
[4] = daily HCQ 200 mg + TEM 25 mg weekly, N=11
[5] = daily HCQ 400 mg + TEM 25 mg weekly, N=3
[6] = daily HCQ 800 mg + TEM 25 mg weekly, N=9
[7] = daily HCQ 1200 mg + TEM 25 mg weekly, N=16
[8] = Phase I dose escalation, HCQ dose cohort 200 + TEM, N=6 evaluable
[9] = Phase I dose escalation, HCQ dose cohort 400 + TEM, N=3
[10] = Phase I dose escalation, HCQ dose cohort 800 + TEM, N=9
[11] = Phase I dose escalation, HCQ dose cohort 1200 + TEM, N=3
[12] = Phase I dose escalation, Total, N=21 evaluable
[13] = dose escalation, of 19 patients
[14] = Melanoma patients, HCQ dose cohort 200–800 + TEM, N=6
[15] = Melanoma patients, HCQ dose cohort 1200 + TEM, N=13
[16] = melanoma expansion, of 12 patients, HCQ 1200 mg/d + TEM
[17] = population PK, 1000 bootstrap runs
[18] = population PK, whole blood, 34 patients, oral HCQ

CCN(CCO)CCCC(C)Nc1ccnc2cc(Cl)ccc12 (centres unmarked) [HCQ, hydroxychloroquine]
Anal fissure G1–2, % [1, 3]: 5%
Anal fissure G1–2, patients [1, 3]: 2
Anemia G1–2, patients [1, 3]: 4
Anemia G3–4, patients [1, 3]: 4
Anorexia G1–2, % [1, 3]: 41%
Anorexia G1–2, patients [1, 3]: 16
Anorexia G3–4, % [1, 3]: 8%
Anorexia G3–4, patients [1, 3]: 3
Constipation G1–2, % [1, 3]: 13%
Constipation G1–2, patients [1, 3]: 5
Diarrhea G1–2, patients [1, 3]: 7
Dizziness G1–2, % [1, 3]: 5%
Dizziness G1–2, patients [1, 3]: 2
Dysguesia G1–2, patients [1, 3]: 2
Dysguesia G3–4, patients [1, 3]: 1
Elevated creatinine G1–2, patients [1, 3]: 2
Elevated creatinine G3–4, patients [1, 3]: 1
Fatigue G1–2, patients [1, 3]: 19
Fatigue G3–4, patients [1, 3]: 3
Lymphopenia G1–2, % [1, 3]: 31%
Lymphopenia G3–4, % [1, 3]: 3%
Lymphopenia G3–4, patients [1, 3]: 1
Nausea G1–2, patients [1, 3]: 13
Nausea G3–4, % [1, 3]: 15%
Nausea G3–4, patients [1, 3]: 6
Neutropenia G1–2, % [1, 3]: 3%
Neutropenia G1–2, patients [1, 3]: 1
Poor wound healing G1–2, patients [1, 3]: 2
Rash G1–2, patients [1, 3]: 15
Stomatitis G1–2, patients [1, 3]: 16
Thrombocytopenia G1–2, % [1, 3]: 21%
Thrombocytopenia G1–2, patients [1, 3]: 8
Thrombocytopenia G3–4, % [1, 3]: 3%
Thrombocytopenia G3–4, patients [1, 3]: 1
Vitiligo G1–2, % [1, 3]: 5%
Vitiligo G1–2, patients [1, 3]: 2
Weight loss G1–2, % [1, 3]: 18%
Weight loss G1–2, patients [1, 3]: 7
Anemia G1–2, % [1, 4]: 9%
Anemia G1–2, patients [1, 4]: 1
Anemia G3–4, % [1, 4]: 9%
Anemia G3–4, patients [1, 4]: 1
Anorexia G1–2, % [1, 4]: 36%
Anorexia G1–2, patients [1, 4]: 4
Diarrhea G1–2, patients [1, 4]: 3
Fatigue G1–2, patients [1, 4]: 5
Lymphopenia G1–2, % [1, 4]: 45%
Lymphopenia G1–2, patients [1, 4]: 5
Nausea G1–2, patients [1, 4]: 4
Nausea G3–4, patients [1, 4]: 1
Neutropenia G1–2, patients [1, 4]: 1
Rash G1–2, patients [1, 4]: 3
Stomatitis G1–2, patients [1, 4]: 4
Thrombocytopenia G1–2, % [1, 4]: 36%
Thrombocytopenia G1–2, patients [1, 4]: 4
Thrombocytopenia G3–4, % [1, 4]: 9%
Thrombocytopenia G3–4, patients [1, 4]: 1
Weight loss G1–2, % [1, 4]: 18%
Weight loss G1–2, patients [1, 4]: 2
Anemia G1–2, % [1, 5]: 33%
Anemia G1–2, patients [1, 5]: 1
Anemia G3–4, % [1, 5]: 33%
Anemia G3–4, patients [1, 5]: 1
Anorexia G1–2, % [1, 5]: 33%
Anorexia G1–2, patients [1, 5]: 1
Diarrhea G1–2, % [1, 5]: 33%
Diarrhea G1–2, patients [1, 5]: 1
Fatigue G1–2, % [1, 5]: 67%
Fatigue G1–2, patients [1, 5]: 2
Lymphopenia G1–2, % [1, 5]: 33%
Lymphopenia G1–2, patients [1, 5]: 1
Rash G1–2, patients [1, 5]: 1
Stomatitis G1–2, patients [1, 5]: 1
Weight loss G1–2, % [1, 5]: 67%
Weight loss G1–2, patients [1, 5]: 2
Anal fissure G1–2, % [1, 6]: 11%
Anal fissure G1–2, patients [1, 6]: 1
Anemia G1–2, % [1, 6]: 22%
Anemia G1–2, patients [1, 6]: 2
Anemia G3–4, patients [1, 6]: 1
Anorexia G1–2, % [1, 6]: 56%
Anorexia G1–2, patients [1, 6]: 5
Anorexia G3–4, % [1, 6]: 11%
Anorexia G3–4, patients [1, 6]: 1
Constipation G1–2, % [1, 6]: 11%
Constipation G1–2, patients [1, 6]: 1
Diarrhea G1–2, % [1, 6]: 11%
Diarrhea G1–2, patients [1, 6]: 1
Fatigue G1–2, patients [1, 6]: 2
Fatigue G3–4, patients [1, 6]: 2
Lymphopenia G1–2, % [1, 6]: 33%
Lymphopenia G1–2, patients [1, 6]: 3
Nausea G1–2, patients [1, 6]: 4
Nausea G3–4, patients [1, 6]: 1
Rash G1–2, patients [1, 6]: 2
Stomatitis G1–2, patients [1, 6]: 4
Thrombocytopenia G1–2, % [1, 6]: 22%
Thrombocytopenia G1–2, patients [1, 6]: 2
Weight loss G1–2, patients [1, 6]: 1
Anal fissure G1–2, % [1, 7]: 6%
Anal fissure G1–2, patients [1, 7]: 1
Anemia G3–4, % [1, 7]: 6%
Anemia G3–4, patients [1, 7]: 1
Anorexia G1–2, % [1, 7]: 38%
Anorexia G1–2, patients [1, 7]: 6
Anorexia G3–4, % [1, 7]: 13%
Anorexia G3–4, patients [1, 7]: 2
Constipation G1–2, patients [1, 7]: 4
Diarrhea G1–2, % [1, 7]: 13%
Diarrhea G1–2, patients [1, 7]: 2
Dizziness G1–2, % [1, 7]: 13%
Dizziness G1–2, patients [1, 7]: 2
Dysguesia G1–2, patients [1, 7]: 2
Dysguesia G3–4, patients [1, 7]: 1
Elevated creatinine G1–2, patients [1, 7]: 2
Elevated creatinine G3–4, patients [1, 7]: 1
Fatigue G1–2, patients [1, 7]: 10
Fatigue G3–4, patients [1, 7]: 1
Lymphopenia G1–2, % [1, 7]: 38%
Lymphopenia G1–2, patients [1, 7]: 6
Lymphopenia G3–4, % [1, 7]: 6%
Lymphopenia G3–4, patients [1, 7]: 1
Nausea G1–2, patients [1, 7]: 5
Nausea G3–4, % [1, 7]: 25%
Nausea G3–4, patients [1, 7]: 4
Poor wound healing G1–2, patients [1, 7]: 2
Rash G1–2, patients [1, 7]: 9
Stomatitis G1–2, patients [1, 7]: 7
Thrombocytopenia G1–2, % [1, 7]: 13%
Thrombocytopenia G1–2, patients [1, 7]: 2
Vitiligo G1–2, patients [1, 7]: 2
Weight loss G1–2, % [1, 7]: 13%
Weight loss G1–2, patients [1, 7]: 2
Grade 3 pulmonary tumor abscess ([1]; head and neck cancer patient with history of aspiration, cycle 3): One patient
Recommended phase II dose of HCQ ([1]; in combination with TEM 25 mg weekly): 600 mg twice daily
Maximum tolerated dose (MTD) of HCQ ([1]; in combination with TEM 25 mg weekly, up to 1200 mg/d): not reached; also recorded: not defined
Grade 4 cholangitis and sepsis during tumor regression ([1]; melanoma patient with large gall bladder metastases, cohort not stated): One patient
PD (progressive disease), patients (advanced solid tumors; [8]): 2
PR (partial response), patients (advanced solid tumors; [8]): 0
PD (progressive disease), patients (advanced solid tumors; [9]): 0
PR (partial response), patients (advanced solid tumors; [9]): 0
PD (progressive disease), patients (advanced solid tumors; [10]): 4
PR (partial response), patients (advanced solid tumors; [10]): 0
PD (progressive disease), patients (advanced solid tumors; [11]): 1
PR (partial response), patients (advanced solid tumors; [11]): 0
PD (progressive disease), % (advanced solid tumors; [12]): 33%
PD (progressive disease), patients (advanced solid tumors; [12]): 7
PR (partial response), % (advanced solid tumors; [12]): 0 (0%)
PR (partial response), patients (advanced solid tumors; [12]): 0 (0%)
Partial responses by RECIST 1.0, whole study (advanced solid tumors; all cohorts): No partial responses
Patients with some degree of tumor shrinkage (waterfall plot) (advanced solid tumors; [13]): 7
Patients with some degree of tumor shrinkage, % (advanced solid tumors; [13]): 37%
PD (progressive disease), patients (advanced melanoma; [14]): 1
PR (partial response), patients (advanced melanoma; [14]): 0
PD (progressive disease), patients (advanced melanoma; [15]): 4
PR (partial response), patients (advanced melanoma; [15]): 0
PD (progressive disease), % (advanced melanoma; Melanoma patients, Total, N=19): 26%
PD (progressive disease), patients (advanced melanoma; Melanoma patients, Total, N=19): 5
PR (partial response), patients (advanced melanoma; Melanoma patients, Total, N=19): 0
Median progression-free survival (advanced melanoma; evaluable melanoma patients, HCQ 1200 mg/d + TEM, 95%CI 2–6 mo): 3.5 mo
Patients with some degree of tumor shrinkage (waterfall plot) (advanced melanoma; [16]): 6
Patients with some degree of tumor shrinkage, % (advanced melanoma; [16]): 50%
Vd/F ([2]; human, whole blood, po): 865 L
Cl/F, apparent oral clearance, bootstrap estimate [2, 17]: 15.953 L/h
Ka, absorption rate constant, bootstrap estimate [2, 17]: 0.758 h
Q, intercompartmental clearance, bootstrap estimate [2, 17]: 26.421 L/h
Tlag, absorption lag time, bootstrap estimate [2, 17]: 0.564 h
V2/F, apparent peripheral volume of distribution, bootstrap estimate [2, 17]: 3285.0246 L
V/F, apparent central volume of distribution, bootstrap estimate [2, 17]: 496.0499 L
Cl/F, apparent oral clearance, model estimate [2, 18]: 17.517 L/h
Ka, absorption rate constant, model estimate [2, 18]: 0.649 h
Q, intercompartmental clearance, model estimate [2, 18]: 26.067 L/h
Tlag, absorption lag time, model estimate [2, 18]: 0.399 h
V2/F, apparent peripheral volume of distribution, model estimate [2, 18]: 3236.73 L
Time to steady-state of HCQ blood concentrations, average ([2]; simulated from final PK model for individual patients): 350 h and 360 h
Blood HCQ AUC, Cmax, Cmin and Cavg relationship to dose ([2]; simulated steady-state, 200–1200 mg/d): proportional to daily HCQ dose
